Laboratory results as given in ChEMBL document CHEMBL2396525, “Synthesis and anti-HCMV activity of 1-[ω-(phenoxy)alkyl]uracil derivatives and analogues thereof” (Bioorg Med Chem, 2013).
Activity calls are given as the source filed them. The calls are words filed in the database; no cut-off is given here.

Key:
Human alphaherpesvirus 3 [1] = assay: Antiviral activity against Varicella-zoster virus OKA; format: functional; conditions: strain Oka vaccine
In short: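 Confluent cell monolayers were infected with 10 or 100 PFU of VZV in the presence of serial compound dilutions. Plaque formation was recorded once untreated infected controls reached completion. EC50 was the concentration that reduced plaque formation by 50%.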

Influenza B virus = assay: Antiviral activity against Influenza B virus; format: functional, organism-based
In short: (§1)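 The assay was a cell-based cytopathicity inhibition test on confluent monolayers with serial compound dilutions. EC50 was the concentration that reduced virus-induced cytopathicity by 50%.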

[2] = test system: Human immunodeficiency virus 1; assay: Antiviral activity against HIV1 3B infected in human CEM cells assessed as inhibition of virus-induced giant cell formation after 4 to 5 days; format: functional, organism-based; conditions: CCRF-CEM
In short: (§2)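 CEM cells at about 3 × 10^5 cells/mL were infected with 100 CCID50 of HIV per mL, with compound dilutions present. They were incubated 4–5 days at 37 °C in humidified CO2, and syncytia were scored microscopically. EC50 is the concentration that inhibits giant cell formation by 50%.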

Coxsackievirus B4 = assay: Antiviral activity against Coxsackie B4 virus; format: functional, organism-based
In short: (§3)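 Confluent HEL, Vero, HeLa or MDCK cell cultures were inoculated with 100 CCID50 of virus alongside varying compound concentrations. Cytopathicity was scored when it reached completion in untreated virus controls. EC50 is the concentration that reduces virus-induced cytopathogenicity by 50%.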

Human betaherpesvirus 5 [3] = assay: Antiviral actiivty against Human herpesvirus 5 AD169 infected in HEL assessed as reduction of virus-induced plaque formation; format: functional, organism-based; conditions: Human betaherpesvirus 5, AD169
In short: (§4)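 HCMV strains AD-169 and Davis were tested on confluent human embryonic lung fibroblast monolayers infected with 100 PFU in the presence of serial compound concentrations. Plaques were counted once formation was complete in untreated infected controls. EC50 is the concentration that cuts plaque formation by 50%.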

Human respirovirus 3 = assay: Antiviral activity against Parainfluenza virus 3; format: functional, organism-based; in short: as §3
[4] = Cytotoxicity against HEL assessed as minimum cytotoxic concentration required to cause microscopically detectable alteration in cell morphology; format: cell-based; conditions: human, HEL cells
Sindbis virus = assay: Antiviral activity against Sindbis virus; format: functional, organism-based; in short: as §3
Human alphaherpesvirus 3 [5] = assay: Antiviral activity against Varicella-zoster virus YS; format: functional, organism-based
In short: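 VZV was assayed by plaque formation. Confluent cell cultures received 10 or 100 PFU with varying compound concentrations, and plaques were recorded once complete in untreated infected controls. EC50 is the concentration that reduces plaque formation by 50%.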

HEL = assay: Cytotoxicity against HEL; format: cell-based; conditions: human
Human betaherpesvirus 5 [6] = assay: Antiviral actiivty against Human herpesvirus 5 Davis infected in HEL assessed as reduction of virus-induced plaque formation; format: functional, organism-based; conditions: Human betaherpesvirus 5, Davis; in short: as §4
Influenza A virus [7] = assay: Antiviral activity against Influenza virus A virus H3N2; format: functional, organism-based; in short: as §1
Feline coronavirus = assay: Antiviral activity against Feline coronavirus; format: functional, organism-based
Human alphaherpesvirus 2 [8] = assay: Antiviral activity against Herpes simplex virus type 2 G; format: functional, organism-based; conditions: strain G; in short: as §3
Punta Toro virus = assay: Antiviral activity against Punta Toro virus; format: functional, organism-based; in short: as §3
[9] = test system: Respiratory syncytial virus; assay: Antiviral activity against Respiratory syncytial virus Long; format: functional, organism-based; in short: as §3
Influenza A virus [10] = assay: Antiviral activity against Influenza virus A virus H1N1; format: functional, organism-based; in short: as §1
Human alphaherpesvirus 1 [11] = assay: Antiviral activity against Herpes simplex virus type 1 KOS; format: functional, organism-based; in short: as §3
[12] = test system: Mammalian orthoreovirus 1; assay: Antiviral activity against Reovirus-1; format: functional, organism-based; in short: as §3
Human alphaherpesvirus 2 [13] = assay: Antiviral activity against Herpes simplex virus type 2 Lyons; format: functional, organism-based; in short: as §3
Vaccinia virus = assay: Antiviral activity against Vaccinia virus Lederle; format: functional, organism-based; conditions: Orthopoxvirus vaccinia
Human alphaherpesvirus 1 [14] = assay: Antiviral activity against thymidine kinase deficient acyclovir-resistant Herpes simplex virus type 1 KOS; format: functional, organism-based
[15] = test system: Human immunodeficiency virus 2; assay: Antiviral activity against HIV2 ROD infected in human CEM cells assessed as inhibition of virus-induced giant cell formation after 4 to 5 days; format: functional, organism-based; conditions: ISOLATE ROD, CCRF-CEM; in short: as §2
[16] = test system: Vesicular stomatitis virus; assay: Antiviral activity against Vesicular stomatitis virus; format: functional, organism-based

SMILES	Activity (Human alphaherpesvirus 3 [1])	Activity (Influenza B virus)	Activity [2]	Activity (Coxsackievirus B4)	EC50 (Human betaherpesvirus 5 [3]) [µM]	Activity (Human respirovirus 3)	MCC [4] [µM]	Activity (Sindbis virus)	Activity (Human alphaherpesvirus 3 [5])	CC50 (HEL) [µM]	EC50 (Human betaherpesvirus 5 [6]) [µM]	Activity (Influenza A virus [7])	Activity (Feline coronavirus)	Activity (Human alphaherpesvirus 2 [8])	Activity (Punta Toro virus)	Activity [9]	Activity (Influenza A virus [10])	Activity (Human alphaherpesvirus 1 [11])	Activity [12]	Activity (Human alphaherpesvirus 2 [13])	also measured
Cc1cn(CCCCCOc2ccc(Br)cc2)c(=O)[nH]c1=O	inactive	inactive	inactive	inactive	8.9	inactive	100	inactive	inactive	> 100	9	inactive	inactive	inactive	inactive	inactive	inactive	inactive	inactive	inactive	Activity (Vaccinia virus): inactive; Activity (Human alphaherpesvirus 1 [14]): inactive; Activity [15]: inactive; Activity [16]: inactive
CC(C)c1ccc(OCCCCCn2ccc(=O)[nH]c2=O)cc1	inactive	inactive	inactive	inactive	25	inactive	100	inactive	inactive	> 100	15	inactive	inactive	inactive	inactive	inactive	inactive	inactive	inactive	inactive	Activity (Vaccinia virus): inactive; Activity (Human alphaherpesvirus 1 [14]): inactive; Activity [15]: inactive; Activity [16]: inactive
O=c1ccn(CCCCCOc2ccc(Br)cc2)c(=O)[nH]1	inactive	inactive	inactive	inactive	9.4	inactive	100	inactive	inactive	> 100	12	inactive	inactive	inactive	inactive	inactive	inactive	inactive	inactive	inactive	Activity (Vaccinia virus): inactive; Activity (Human alphaherpesvirus 1 [14]): inactive; Activity [15]: inactive; Activity [16]: inactive
O=c1[nH]c(=O)n(CCCCCOc2ccc(Br)cc2)cc1I	inactive	inactive	inactive	inactive	13	inactive	≥ 100	inactive	inactive	> 100	20	inactive	inactive	inactive	inactive	inactive	inactive	inactive	inactive	inactive	Activity (Vaccinia virus): inactive; Activity (Human alphaherpesvirus 1 [14]): inactive; Activity [15]: inactive; Activity [16]: inactive
CCCOC(=O)c1ccc(OCCCCCn2ccc(=O)[nH]c2=O)cc1	inactive	inactive	inactive	inactive	45	inactive	≥ 100	inactive	inactive	> 100	45	inactive	inactive	inactive	inactive	inactive	inactive	inactive	inactive	inactive	Activity (Vaccinia virus): inactive; Activity (Human alphaherpesvirus 1 [14]): inactive; Activity [15]: inactive; Activity [16]: inactive
